We go through five substances from article PMC8777244 (Biochemistry and Biophysics Reports, 2022).

Several values for one entry are separate records, joined by “and”; a condition that tells them apart may be missing. Identical values can stand only once. Entries after “also recorded” stand apart in the source; their conditions may differ.

The test system of one data set is Nox5. Conditions: peptide from the scaffold domain of Cav-1; ref [13]; cited from earlier work.
Another data set deals with nitric oxide synthase. Conditions: Cav-1p residues 82–101; ref [26]; cited from earlier work.
The subject of data set [1] is CaM. Briefly: CaM interaction by size-exclusion chromatography. Conditions: D-CMBD with CaM; for Complex with CaM in SEC, Ca^2+: 0.2 M NaCl, 2 mM Ca^2+. The class given is binding. In short, it runs like this: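 HPLC size-exclusion used a Shodex KW802.5 column at 1.0 mL/min with 280 nm detection. Buffer was Tris, pH 7.5, with 0.2 M NaCl (range 0.2–0.5 M) plus 2 mM Ca²⁺ or 1 mM EDTA. Samples were filtered through 0.45 μm. MBP-DH constructs, alone or mixed with CaM or Dansyl-CaM, were compared with BSA. Collected fractions were assayed for Dansyl fluorescence.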
(SEC sorts molecules by how far they enter the pores of the column.)

In a further data set the test system is CCaM. In words: CMBD/CCaM binding by isothermal titration calorimetry. To be noted: CMBD titrated into CCaM; 50 mM Tris, pH 7.5, 2 mM Ca^2+, 25 °C; mean ± SD. Summed up: (§1)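 ITC was run on a VP-ITC at 25 °C in 50 mM Tris, 2 mM Ca²⁺, pH 7.5, with 0.15–0.25 M NaCl added for salt studies. Injections were 5 or 10 μL over 10 or 20 s, spaced 120 s. Heat of dilution (titrant into buffer) was subtracted. Data were fitted with a one-set-of-sites model. Back-titration used 250 μM CaM into 40 μM CMBD. Values are mean ± SD.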
On the technique in general: ITC needs no label: the signal is the heat of the interaction.

A further data set relates to NCaM. Briefly: CMBD/NCaM binding by isothermal titration calorimetry. To be noted: CMBD titrated into NCaM; 50 mM Tris, pH 7.5, 2 mM Ca^2+, 25 °C; mean ± SD. Summed up:
as §1

Data set [2] relates to CaM. Briefly: CaM/CMBD binding by isothermal titration calorimetry. Summed up:
as §1

The subject of data set [3] is CaM. To be noted: titration curve inflection point; ref [18]; cited from earlier work.
For data set [4], the system named is CaM. Conditions: ref [17]; cited from earlier work.
In data set [5] the test system is CaM. To be noted: Ca^2+-CaM; ref [11]; cited from earlier work.
For data set [6], the system named is CaM. In words: CaM/CMBD binding by Trp fluorescence anisotropy. Conditions: Ca^2+. Summed up: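 Trp anisotropy of 1 μM CMBD peptide (residues 671–689) was recorded during CaM titration. Excitation was 280 or 295 nm, and excitation and emission slits were both 10 nm, with polarizers. Buffer was 50 mM Tris, pH 7.5, 2 mM Ca²⁺, at room temperature. Anisotropy values were fitted following earlier work. Values are mean ± SD of at least three runs.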
For orientation: Fluorescence polarisation rises when a labelled molecule tumbles more slowly, as on binding a larger partner.

For another data set, the system named is D-CaM. Briefly: CMBD binding to Ca^2+-D-CaM by fluorescence. To be noted: CMBD added to 2 μM D-CaM, 50 mM Tris, 2 mM Ca^2+, pH 7.5. In short, it runs like this: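 D-CaM (Dansyl-labelled calmodulin) was excited at 335 nm, with excitation and emission slits of 2 and 5 nm, on a temperature-controlled fluorometer. Emission spectra were followed during titration with MBP-fused Nox5 dehydrogenase (DH) constructs or CMBD peptide. Buffer was 50 mM Tris, pH 7.5, with 2 mM Ca²⁺. Fits of intensity changes followed earlier work. Each measurement was done at least three times using 2–3 protein batches.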

Data set [7] concerns CaM. In words: CaM/CMBD binding by Trp fluorescence.
A short description of data set [8]: Size-exclusion chromatography, oligomeric states. In kind it is physicochemical. Summed up:
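HPLC gel filtration of amylose-purified MBP-fused NOX5 dehydrogenase domain, run against CaM and BSA references. Column equilibrated in Tris pH 7.5 (50 mM per figure legends, 20 mM per methods) with 0.2 M NaCl (0.2–0.5 M range), plus 2 mM Ca²⁺ or 1 mM EDTA. Runs at 1.0 mL/min with 280 nm detection. 2 M urea added to partially dissociate oligomers. Species assigned by elution time.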

For data set [9], the system named is CaM. Briefly: CaM/D-CMBD binding by Dansyl fluorescence. In short, it runs like this:
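N-terminally Dansyl-labelled Nox5β CMBD peptide (residues 671–689) was titrated with CaM at room temperature. Excitation was 335 nm, with 2/5 nm slits. Buffer was 50 mM Tris, pH 7.5, with 2 mM Ca²⁺ or 1 mM EDTA. Emission maxima and intensity changes were recorded and fitted following earlier work. Values are mean ± SD of at least three runs.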

With “Cav-1P: peptide from the scaffold domain of Cav-1 (residues 82–101) (DGIWKASFTTFTVTKYWFYR; UniProt Q03135 82-101, looked up, fragment)”, the “Effect on Nox5's superoxide-generating activity” value in the data set with Nox5 is given as “inhibit the Nox5's superoxide-generating activity”. Besides, the “Effect on NO production” value with nitric oxide synthase is on record as “inhibits the NO production”.
As to H2NRPDWSKVFQKVAAEKKGKVCOOH [CMBD], the “Complex with CaM in SEC, Ca^2+” value in the data set on CaM [1] is reported as “a stable Ca^2+-CaM/CMBD complex was formed in non-equilibrium system”. In the data set with CCaM, the “Binding constant, ITC CMBD/CCaM” value is on record as “(9.50 ± 0.62) x 10^5 M^-1”. The “Binding constant, ITC CMBD/NCaM” value in the data set with NCaM was “(2.42 ± 1.21) x 10^6 M^-1”. In addition, in the data set on CaM [2] (250 μM CaM into 40 μM CMBD, 25 °C), the “nCaM/CMBD, ITC back-titration” value amounted to 0.56. For the same substance, in the data set with CaM [2] (0.1 − 0.25 M NaCl), the “Effect of NaCl on binding” value was “does not change significantly”. Besides, in the data set on CaM [2] (converted from nCaM/CMBD, 250 μM CaM into 40 μM CMBD, 25 °C, mean ± SD), the “Stoichiometry n[peptide]/Protein (nCMBD/CaM), ITC CaM/CMBD (back-titration)” value is 1.79 and 1.79 ± 0.11. The “Cooperativity of CMBD binding” value with CaM [2] (two CMBD peptides on half-domains of CaM) is on record as “no cooperativity was observed”. Besides, in the data set with CaM [3], the “Ka, previous estimate” value was 4e+07 M⁻¹ and the “Stoichiometry, previous estimate” value is on record as “near unity stoichiometry”. Moreover, the “Binding mode in crystal structure” value in the data set on CaM [4] is listed as “each of the two CMBD peptides is bound in the cleft formed in half-domain”. The “ANS fluorescence decrease of CaM/CMBD” value in the data set with CaM [5] is approximately 3%. The “Molar ratio at saturation (anisotropy)” value with CaM [6] (1 μM CMBD with CaM) was approximately 1.2. Further, in the data set on CaM [6] (1 μM CMBD with CaM, emission 352 nm), the “Trp anisotropy value (r), complexed with CaM (maximum)” value was determined as 0.136. The “Trp anisotropy value (r), peptide alone” value in the data set with CaM [6] (1 μM CMBD, emission 352 nm) was 0.0405. Also, the “Intensity change, CMBD with D-CaM” value with D-CaM is given as “very small intensity; also recorded: small intensity change”. Further, the “Equivalents of CaM to saturate binding (intensity)” value in the data set with CaM [7] (330 nm, Ca^2+) is reported as “one”. Besides, in the data set with CaM [7] (Trp fluorescence upon addition of CaM, Ca^2+), the “Emission maximum, CaM-bound CMBD” value stood at 330 nm. Further, the “CaM binding in the absence of Ca^2+ (CMBD)” value in the data set on CaM [7] (Trp fluorescence, 50 mM Tris, pH 7.5, 1 mM EDTA) is recorded as “A similar finding using CMBD's Trp fluorescence was found in the absence of Ca^2+; also recorded: non-specific electrostatic interaction which is not biologically significant”. Also, in the data set with CaM [7] (Trp fluorescence, blue shift, Ca^2+), the “Wavelength shift on CaM binding” value was approximately 20 nm.
Consider “Bovine serum albumin (BSA): Bovine serum albumin, SEC standard [reference compound]”, for which, in [8] (50 mM Tris, pH 7.5, 0.2 M NaCl, 66 kDa), the “SEC elution time, BSA monomer” value is recorded as 8.57 min. In addition, the “SEC elution time, BSA dimer” value in data set [8] (50 mM Tris, pH 7.5, 0.2 M NaCl, 132 kDa) amounted to 7.76 min. Also, the “SEC elution time, BSA trimer” value in data set [8] (50 mM Tris, pH 7.5, 0.2 M NaCl, 198 kDa) came out at 7.23 min.
For the substance hemoglobin [reference compound], the “SEC elution time, reference protein” value in [8] (0.2 M NaCl, same settings) came to 9.51 min.
As to H2NRPDWSKVFQKVAAEKKGKVCOOH [D-CMBD], in the data set on CaM [1] (1 mM EDTA), the “Dansyl fluorescence in CaM fraction, absence of Ca^2+” value is recorded as “No Dansyl fluorescence was found in the CaM fractions”. For the same substance, the “Complex with CaM in SEC, Ca^2+” value with CaM [1] was “complexed with Ca^2+-CaM when a large excess of CaM was included”. For the same substance, the “Stoichiometry n[Peptide]/[Protein], CaM/D-CMBD” value in the data set on CaM [9] (2 μM D-CMBD titrated with CaM, Dansyl fluorescence, 50 mM Tris, pH 7.5, 2 mM Ca^2+, room temperature, mean ± SD) is 2.11 and 2.11 ± 0.11. In the data set with CaM [9] (Ca^2+), the “Dansyl emission maximum, D-CMBD alone” value is 550 nm; the “Dansyl emission maximum, D-CMBD with CaM” value was determined as 518 nm; the “Dansyl intensity increase on CaM binding” value is listed as approximately 8 fold. The “Binding affinity in the absence of Ca^2+” value in the data set with CaM [9] (absence of Ca^2+ (EDTA), estimated, diminished in a higher ionic strength) is given as ~10^5 M^-1. For the same substance, the “SEC elution time, EDTA / apo” value in data set [8] (KW802.5 column, 1.0 mL/min, 0.2 M NaCl, 1 mM EDTA, pH 7.5) is given as 25.67 min. Also, the “SEC elution time, Ca^2+” value in data set [8] (KW802.5 column, 1.0 mL/min, 0.2 M NaCl, 2 mM Ca^2+, pH 7.5) was 29.31 min.
